Laboratory results taken from ChEMBL document CHEMBL5357039, “Physicochemical characterization of B-hydroxyphenyl phosphine borane derivatives and their evaluation as nuclear estrogen receptor ligands” (RSC Med Chem, 2024).
Activity calls are given as the source filed them. No cut-off for these calls is given here.

What was measured:
[1] = Aqueous stability of the compound in PBS assessed as compound remaining at pH 7.4 incubated for 3 hrs by HPLC analysis; format: physicochemical; settings: read-out: Stability
Summary of the method: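 Test compound at 0.1 mM in acetonitrile/PBS (5:95 v/v), held 3 h at 37 °C. Analysed by reversed-phase C18 HPLC with the column at 37.0 °C and UV detection at the peak wavelength between 220 and 240 nm. Residual % = peak area at 3 h / peak area at t0 × 100. Mean of triplicate runs.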

[2] = Dissociation constant, pKa of the compound by pH-metric method; format: physicochemical; settings: in the assay text read “pH-dependent UV absorbance method” for “pH-metric method”
Summary of the method: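 Determined from the change in absorbance at λmax in pH-dependent UV spectra, recorded in 20:80 (w/w) methanol–phosphate buffer over pH 6.0–12.0. Meter pH corrected as pH* = pH(recorded) − 0.01. Triplicate measurements.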

[3] = 1-Octanol/water partition coefficient, logP of the compound by HPLC analysis; format: physicochemical
[4] = tested on: Lipid bilayer; assay: Immobilized artificial membrane partition coefficient, logK-IAMex of the compound by HPLC analysis; format: physicochemical
Summary of the method: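 Run on an IAM.PC.DD2 column. Mobile phase was 0.01 M PBS, or acetonitrile (40% to 25% v/v in 5% steps) in 0.01 M PBS, at pH 7.4. Dead time was taken with methanol. The 100% aqueous value was obtained by linear extrapolation from the acetonitrile runs. Mean of triplicates.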

[5] = target: T1, Estrogen receptor (Homo sapiens) (UniProt P03372); assay: (§1) Agonist activity at human ERalpha expressed in HEK293 cells assessed as increase in […] activity incubated for 24 hrs by luciferase based microplate reader assay; format: cell-based
T1 sequence (whole entry): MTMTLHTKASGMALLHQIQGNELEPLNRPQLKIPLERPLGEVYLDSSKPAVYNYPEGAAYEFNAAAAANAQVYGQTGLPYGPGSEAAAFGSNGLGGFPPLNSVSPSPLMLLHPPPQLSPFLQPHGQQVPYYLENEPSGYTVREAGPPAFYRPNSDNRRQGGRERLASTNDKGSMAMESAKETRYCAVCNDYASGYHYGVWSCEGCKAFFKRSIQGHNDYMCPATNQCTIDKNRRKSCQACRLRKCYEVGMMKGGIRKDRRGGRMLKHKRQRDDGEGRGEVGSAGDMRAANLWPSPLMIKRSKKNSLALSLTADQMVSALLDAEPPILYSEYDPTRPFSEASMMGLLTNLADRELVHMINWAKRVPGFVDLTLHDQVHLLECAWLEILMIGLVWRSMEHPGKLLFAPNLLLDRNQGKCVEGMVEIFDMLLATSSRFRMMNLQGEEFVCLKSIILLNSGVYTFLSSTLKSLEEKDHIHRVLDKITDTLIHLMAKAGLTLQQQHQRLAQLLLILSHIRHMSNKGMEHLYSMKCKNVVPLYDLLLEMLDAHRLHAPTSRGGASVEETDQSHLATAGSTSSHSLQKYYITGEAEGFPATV

[6] = target: T2, Estrogen receptor (Homo sapiens, UniProt P03372); assay: as §1; format: cell-based
T2 sequence (P03372 whole entry): T1 sequence (whole entry)

| SMILES | remaining at 3 h [1] [%] | pKa [2] | logP [3] | logK-IAMex [4] | Activity [5] | EC50 [6] [µM] |
| --- | --- | --- | --- | --- | --- | --- |
| CC(C)(Cc1ccc(O)cc1)c1ccccc1 | 99 | 10.7 | 5.26 | 2.73 | – | – |
| CC(C)[P+](Bc1cccc(O)c1)(c1ccccc1)C(C)C | – | – | 4.93 | – | – | 3.45 |
| C[P+](C)(Bc1cccc(O)c1)c1ccccc1 | 99 | 11.3 | 3.27 | 1.71 | – | > 10 |
| CC[P+](Bc1cccc(O)c1)(CC)c1ccccc1 | 100 | 11.3 | 4.19 | 2.28 | – | 4.09 |
| CC(C)[P+](Bc1ccc(O)cc1)(c1ccccc1)C(C)C | – | – | 4.79 | – | – | > 10 |
| C[P+](C)(C)Bc1cccc(O)c1 | 100 | 11.3 | 2.55 | 0.81 | inactive | – |
| Oc1ccc(B[P+](C2CCCCC2)(C2CCCCC2)C2CCCCC2)cc1 | – | – | 7.22 | – | inactive | – |
| Oc1ccc(B[P+](C2CCCC2)(C2CCCC2)C2CCCC2)cc1 | – | – | 6.23 | – | inactive | – |
| C[Si](C)(Cc1ccc(O)cc1)c1ccccc1 | 96.2 | 10.9 | 5.74 | 3.05 | – | – |
| Oc1ccc(B[P+](C2CC2)(C2CC2)C2CC2)cc1 | – | – | 3.8 | – | – | 2.68 |
| CC(C)(C)Cc1ccc(O)cc1 | 92.5 | 10.8 | 4.36 | 2.22 | – | – |

Other lines, results leading:

| remaining at 3 h [1] [%] | pKa [2] | logP [3] | logK-IAMex [4] | Activity [5] | EC50 [6] [µM] | SMILES |
| --- | --- | --- | --- | --- | --- | --- |
| 94.5 | 11.2 | 3.18 | 1.91 | inactive | – | C[P+](C)(Bc1ccc(O)cc1)c1ccccc1 |
| 99.9 | 11.3 | 2.44 | 0.8 | inactive | – | C[P+](C)(C)Bc1ccc(O)cc1 |
| – | – | 6.32 | – | inactive | – | CCCC[P+](Bc1ccc(O)cc1)(CCCC)CCCC |
| – | – | 4.56 | – | – | – | CC(C)[P+](Bc1ccc(O)cc1)(C(C)C)C(C)C |
| 99.7 | 11.3 | 3.47 | 1.59 | – | > 10 | CC[P+](Bc1cccc(O)c1)(CC)CC |
| 97.6 | 11.1 | 4.11 | 2.46 | inactive | – | CC[P+](Bc1ccc(O)cc1)(CC)c1ccccc1 |
| 99.3 | 11 | 3.28 | 1.81 | – | – | CC[P+](Bc1ccc(O)cc1)(CC)CC |
| – | – | 6.43 | – | inactive | – | CCCC[P+](Bc1cccc(O)c1)(CCCC)CCCC |
| 89.9 | 10.7 | 4.91 | 2.38 | – | 1.41 | C[Si](C)(C)Cc1ccc(O)cc1 |
